In ChEMBL document CHEMBL4765269, “Design, synthesis and evaluation of phenylthiazole and phenylthiophene pyrimidindiamine derivatives targeting the bacterial membrane” (Eur J Med Chem, 2020):
≈ marks a conversion by molar mass, not a printed value. Calls of active or inactive are those of the source. The rule behind the calls is not given here. Where a SMILES comes first, the peptide text is derived from it. Bridges are numbered along the chain shown (N, C = ends). [ ]: non-standard residue; d: D form. The star is where a group is joined. X1 = CC[C@H](C)CCCCC(=O)*; Dab = NCC[C@H](N)C(=O)O

Assays:
Escherichia coli [1] = assay: Antibacterial activity against Escherichia coli ATCC 25922 assessed as inhibition of growth measured after 24 hrs by CLSI based broth microdilution method; type: functional
Staphylococcus aureus [2] = assay: Antibacterial activity against Staphylococcus aureus ATCC 29213 assessed as inhibition of growth measured after 24 hrs by CLSI based broth microdilution method; type: functional
Cell membrane [3] = assay: Induction of cell membrane damage in Escherichia coli ATCC 25922 assessed as fluorescence emission at MIC after 1 hr by propidium iodide staining based transmission electron microscopy (reference value: 4.34%); type: functional, subcellular; details: in the assay text read “flow cytometry” for “transmission electron microscopy”
In short: (§1)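 Log-phase bacteria diluted in PBS to about 10^9 CFU/mL and exposed to 1× MIC compound at 37 °C for 1 h. Cells were washed and stained with 60 µM propidium iodide in the dark for 15 min, then read at once by flow cytometry. The percentage of PI-stained cells was reported against an untreated control.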

[4] = Toxicity in rabbit red blood cells assessed as hemolysis at 3 to 22.5 ug/ml incubated for 1 hr relative to control; type: cell-based, Oryctolagus cuniculus, Erythrocyte; details: at 3 to 22.5 µg/mL, dose 3-22.5 µg/ml, read-out: Activity
In short: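 Washed rabbit erythrocytes at 2% in PBS were mixed with compound at final 3 to 22.5 µg/mL for 1 h at room temperature. After centrifugation at 1500 rpm for 10 min, supernatant absorbance was read at 450 nm. Hemolysis % = (A − A_PBS)/(A_Triton − A_PBS) × 100, with 0.5% Triton X-100 as the positive control. Run in triplicate.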

Escherichia coli [5] = assay: Antibacterial activity against Escherichia coli ATCC 25922 assessed as bacterial growth inhibition at 0.5 times of MIC concentration measured at logarithmic phase 6 th hr of bacterial cycle; type: functional, organism-based; details: time 24.0 hrs
In short: (§2)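 Bacteria grown in Mueller Hinton broth with compound at several MIC multiples, shaken at 220 rpm and 37 °C for 24 h. Growth was recorded every 2 h over the 24 h. The solvent control was 1% DMSO under the same conditions.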

Staphylococcus aureus [6] = assay: Antibacterial activity against Staphylococcus aureus ATCC 29213 assessed as bacterial growth inhibition at 0.5 times of MIC concentration measured at logarithmic phase 6 th hr of bacterial cycle; type: functional, organism-based; details: time 24.0 hrs; in short: as §2
Escherichia coli [7] = assay: Induction of morphological changes in Escherichia coli ATCC 25922 assessed as deformed, pitted and shriveled surface at MIC incubated for 12 hrs by scanning electron microscopy; type: functional, organism-based
In short: (§3)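 Cells treated with 1× MIC compound or PBS, then washed three times in PBS. Pellets were fixed in 2.5% glutaraldehyde for 2 h, dehydrated through an ethanol series, critical-point dried and gold-coated. Imaging was by SEM at 3 kV.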

Staphylococcus aureus [8] = assay: Induction of morphological changes in Staphylococcus aureus ATCC 29213 assessed as deformed, pitted and shriveled surface at MIC incubated for 12 hrs by scanning electron microscopy; type: functional, organism-based; in short: as §3
Escherichia coli [9] = assay: Induction of morphological changes in Escherichia coli ATCC 25922 assessed as damaged cells at MIC incubated for 12 hrs by Transmission electron microscopy; type: functional, organism-based
In short: (§4)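 Cells treated with 1× MIC compound or PBS, then washed three times in PBS. Pellets were fixed in 2.5% glutaraldehyde and then 1% osmium tetroxide, 2 h each, and examined by TEM.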

Staphylococcus aureus [10] = assay: Induction of morphological changes in Staphylococcus aureus ATCC 29213 assessed as damaged cells at MIC incubated for 12 hrs by Transmission electron microscopy; type: functional, organism-based; in short: as §4
Cell membrane [11] = assay: Induction of membrane disruption in Escherichia coli ATCC 25922 at 1 to 4 x MIC measured within 20 min by Ethidium bromide based fluorescence assay; type: functional, subcellular
In short: (§5)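 Log-phase cells washed and resuspended in PBS at about 10^8 CFU/mL. Ethidium bromide ([…], stated as final) and compound at various concentrations were added. Fluorescence (ex 540, em 590 nm) was read every 20 min for 80 min against a solvent control.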

Cell membrane [12] = assay: Induction of membrane disruption in Staphylococcus aureus ATCC 29213 at 1 to 4 x MIC measured within 20 min by Ethidium bromide based fluorescence assay; type: functional, subcellular; in short: as §5
Cell membrane [13] = assay: Induction of cell membrane damage in Staphylococcus aureus ATCC 29213 assessed as fluorescence emission at MIC after 1 hr by propidium iodide staining based transmission electron microscopy (Rvb= 1.53%); type: functional, subcellular; details: in the assay text read “flow cytometry” for “transmission electron microscopy”; in short: as §1
Cell membrane [14] = assay: Induction of membrane depolarization in Escherichia coli ATCC 25922 assessed as increased the fluorescence intensity at 1 to 2 times of MIC incubated for 80 min by [DiSC3(5)] probe based fluorescence assay; type: functional, subcellular
In short: (§6)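 Log-phase cells at 10^7 CFU/mL in PBS with 0.4 µM DiSC3(5) and 0.1 M KCl, kept in the dark. […] Fluorescence (ex 622, em 670 nm) was recorded continuously for 80 min.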

Cell membrane [15] = assay: Induction of membrane depolarization in Staphylococcus aureus ATCC 29213 assessed as increased the fluorescence intensity at 1 to 2 times of MIC incubated for 80 min by [DiSC3(5)] probe based fluorescence assay; type: functional, subcellular; in short: as §6
Staphylococcus aureus [16] = assay: Antibacterial activity against Staphylococcus aureus ATCC 29213 infected in mouse C57BL/6 bacterimia model assessed as reduction in number of viable pathogens in peritoneal cavity at 12 mg/kg, ip treated 1 hr after infection measured after 24 hrs; type: functional, organism-based
In short: (§7)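 Male C57BL/6 mice (20 ± 2 g, 7 per group) got an ip injection of 200 µL mid-log S. aureus in sterile saline (about 10^9 CFU per 20 g). Compound was given ip 1 h later. Controls were 0.9% saline and polymyxin B 12 mg/kg. After 24 h, peritoneal lavage (2 mL PBS) was serially diluted 10-fold onto TSA and incubated 18-24 h at 37 °C. CFU were counted.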

Staphylococcus aureus [17] = assay: Antibacterial activity against Staphylococcus aureus ATCC 29213 infected in mouse C57BL/6 bacterimia model assessed as reduction in number of viable pathogens in peritoneal cavity at 24 mg/kg, ip treated 1 hr after infection measured after 24 hrs; type: functional, organism-based; in short: as §7
Escherichia coli [18] = assay: Antibacterial activity against Escherichia coli ATCC 25922 assessed as bacterial growth inhibition at 1 to 2 times of MIC concentration measured at logarithmic phase 6 th hr of bacterial cycle; type: functional; details: time 6 hrs; in short: as §2
Staphylococcus aureus [19] = assay: Antibacterial activity against Staphylococcus aureus ATCC 29213 assessed as bacterial growth inhibition at 1 to 2 times of MIC concentration measured at logarithmic phase 6 th hr of bacterial cycle; type: functional; details: time 6 hrs; in short: as §2

Row | MIC (Escherichia coli [1]) [µg/mL] | MIC (Staphylococcus aureus [2]) [µg/mL] | SMILES | other results
1 | 8 (≈ 23.6 µM) | 8 (≈ 23.6 µM) | CC(C)CNc1nccc(NCc2ccc(-c3ccccc3)s2)n1 | –
2 | 32 (≈ 26.6 µM) | 512 (≈ 425 µM) | CC[C@H](C)CCCCC(=O)N[C@@H](CCN)C(=O)N[C@H](C(=O)N[C@@H](CCN)C(=O)N[C@H]1CCNC(=O)[C@H]([C@@H](C)O)NC(=O)[C@H](CCN)NC(=O)[C@H](CCN)NC(=O)[C@H](CC(C)C)NC(=O)[C@@H](Cc2ccccc2)NC(=O)[C@H](CCN)NC1=O)[C@@H](C)O (X1-[Dab]T[Dab][Dab][Dab][dF]L[Dab][Dab]T; lactam 4-C) | –
3 | 4 (≈ 9.58 µM) | 8 (≈ 19.2 µM) | CC(C)CNc1nccc(NCc2ccc(-c3ccccc3Br)s2)n1 | –
4 | > 32 | > 32 | CCCCN(CCCC)c1nccc(NCc2ccc(-c3ccccc3)s2)n1 | –
5 | > 32 | 8 (≈ 22.4 µM) | CC(C)CNc1nccc(NCc2ccc(-c3ccc(F)cc3)s2)n1 | –
6 | > 32 | > 32 | Clc1nccc(NCc2csc(-c3ccccc3)n2)n1 | –
7 | 8 (≈ 21.8 µM) | > 32 | CCCN(CCC)c1nccc(NCc2ccc(-c3ccccc3)s2)n1 | –
8 | 8 (≈ 24.7 µM) | 16 (≈ 49.3 µM) | CCCNc1nccc(NCc2ccc(-c3ccccc3)s2)n1 | –
9 | 4 (≈ 10.9 µM) | 4 (≈ 10.9 µM) | COc1ccc(-c2ccc(CNc3ccnc(NCC(C)C)n3)s2)cc1 | –
10 | > 32 | > 32 | CC(C)CNc1nccc(NCc2csc(-c3ccccc3)n2)n1 | –
11 | > 32 | > 32 | c1ccc(-c2ccc(CNc3ccnc(N4CCOCC4)n3)s2)cc1 | –
12 | 16 (≈ 51.5 µM) | > 32 | CCNc1nccc(NCc2ccc(-c3ccccc3)s2)n1 | –
13 | 8 (≈ 23.8 µM) | 8 (≈ 23.8 µM) | c1ccc(-c2ccc(CNc3ccnc(N4CCCC4)n3)s2)cc1 | –
14 | > 32 | > 32 | c1ccc(-c2ccc(CNc3ccnc(N4CCNCC4)n3)s2)cc1 | –
15 | 2 (≈ 5.07 µM) | 8 (≈ 20.3 µM) | CC(C)CNc1nccc(NCc2ccc(-c3ccc(C(C)(C)C)cc3)s2)n1 | –
16 | > 32 | > 32 | CC(C)CN(CC(C)C)c1nccc(NCc2ccc(-c3ccccc3)s2)n1 | –
17 | 8 (≈ 18 µM) | 8 (≈ 18 µM) | CC(C)CNc1nccc(NCc2ccc(-c3ccc(OCc4ccccc4)cc3)s2)n1 | –
18 | 2 (≈ 4.79 µM) | 3 (≈ 7.19 µM) | CC(C)CNc1nccc(NCc2ccc(-c3cccc(Br)c3)s2)n1 | Activity (Cell membrane [3]): 77.2%; hemolysis at 1 h [4]: < 20%; Activity (Escherichia coli [5]): Active; Activity (Staphylococcus aureus [6]): Active; Activity (Escherichia coli [7]): Active; Activity (Staphylococcus aureus [8]): Active; Activity (Escherichia coli [9]): Active; Activity (Staphylococcus aureus [10]): Active; Activity (Cell membrane [11]): Active; Activity (Cell membrane [12]): Active; Activity (Cell membrane [13]): 58.5%; Activity (Cell membrane [14]): Active; Activity (Cell membrane [15]): Active; Activity (Staphylococcus aureus [16]): Active; Activity (Staphylococcus aureus [17]): Active; inhibition (INH) (Escherichia coli [18]): 100%; inhibition (INH) (Staphylococcus aureus [19]): 100%
19 | > 32 | > 32 | CC(C)Nc1nccc(NCc2ccc(-c3ccccc3)s2)n1 | –
20 | 2 (≈ 4.79 µM) | 4 (≈ 9.58 µM) | CC(C)CNc1nccc(NCc2ccc(-c3ccc(Br)cc3)s2)n1 | –
21 | > 32 | 4 (≈ 11.8 µM) | CCCCNc1nccc(NCc2ccc(-c3ccccc3)s2)n1 | –
22 | 8 (≈ 21.5 µM) | 8 (≈ 21.5 µM) | CC(C)CNc1nccc(NCc2ccc(-c3ccc(Cl)cc3)s2)n1 | –

Row | SMILES | MIC (Escherichia coli [1]) [µg/mL] | MIC (Staphylococcus aureus [2]) [µg/mL] | other results
23 | O=C(N[C@H](CO)[C@H](O)c1ccc([N+](=O)[O-])cc1)C(Cl)Cl [CHLORAMPHENICOL] | 8 (≈ 24.8 µM) | 8 (≈ 24.8 µM) | –
24 | CN[C@H](CC(C)C)C(=O)N[C@H]1C(=O)N[C@@H](CC(N)=O)C(=O)N[C@H]2C(=O)N[C@H]3C(=O)N[C@H](C(=O)N[C@H](C(=O)O)c4cc(O)cc(O)c4-c4cc3ccc4O)[C@H](O)c3ccc(c(Cl)c3)Oc3cc2cc(c3O[C@@H]2O[C@H](CO)[C@@H](O)[C@H](O)[C@H]2O[C@H]2C[C@](C)(N)[C@H](O)[C@H](C)O2)Oc2ccc(cc2Cl)[C@H]1O [VANCOMYCIN] | 1 (≈ 0.69 µM) | – | –
